Experimental data from ChEMBL document CHEMBL1949587 (Bioorg Med Chem, 2012).
Values belong to the compound of their own block, whether it stands above or below them. Active and inactive are the calls of the source. The calls are words filed in the database; no cut-off is given here.

What was measured:
NCI-H460 = test: Antiproliferative activity against PTX-resistant human NCI-H460 cells assessed as cell growth inhibition; type: cell-based
[1] = target: Cyclin-dependent kinase 1 (Homo sapiens, UniProt P06493); test: Inhibition of CDK1
HCT-15 = test: Antiproliferative activity against human HCT15 cells assessed as cell growth inhibition; type: cell-based
Calu-6 [2] = test: Antiproliferative activity against human Calu6 cells assessed as cell growth inhibition; type: cell-based
K562 = test: Antiproliferative activity against human K562 cells assessed as cell growth inhibition; type: cell-based
Mus musculus = test: Toxicity in human Calu6 cells xenografted BALB/c mouse assessed as body weight change at 1 to 10 mg/kg, po qd for 11 days; type: organism-based, Calu-6; design: dose 1-10 mg/kg, route oral; settings: in vivo, 264 h
Method in brief: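 Calu-6 xenografts (5.0 × 10⁶ cells s.c., female Balb/c nude mice). Once tumors reached 150 mm³, oral dosing once daily for 11 days at 1, 3 and 10 mg/kg. Body weight change recorded as percent over the treatment period.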

ASPC1 = test: Antiproliferative activity against human AsPC1 cells assessed as cell growth inhibition; type: cell-based
CCRF-CEM = test: Antiproliferative activity against human CCRF-CEM cells assessed as cell growth inhibition; type: cell-based
PANC-1 = test: Antiproliferative activity against human PANC1 cells assessed as cell growth inhibition; type: cell-based
MDA-MB-231 = test: Antiproliferative activity against human MDA-MB-231 cells assessed as cell growth inhibition; type: cell-based
[3] = Antiproliferative activity against human KPL4 cells assessed as cell growth inhibition; type: cell-based
IGROV-1 = test: Antiproliferative activity against human IGROV1 cells assessed as cell growth inhibition; type: cell-based
[4] = target: Tyrosine-protein kinase Fyn (Homo sapiens, UniProt P06241); test: Inhibition of Fyn
Tyrosine-protein kinase Fyn, sequence (P06241 whole entry): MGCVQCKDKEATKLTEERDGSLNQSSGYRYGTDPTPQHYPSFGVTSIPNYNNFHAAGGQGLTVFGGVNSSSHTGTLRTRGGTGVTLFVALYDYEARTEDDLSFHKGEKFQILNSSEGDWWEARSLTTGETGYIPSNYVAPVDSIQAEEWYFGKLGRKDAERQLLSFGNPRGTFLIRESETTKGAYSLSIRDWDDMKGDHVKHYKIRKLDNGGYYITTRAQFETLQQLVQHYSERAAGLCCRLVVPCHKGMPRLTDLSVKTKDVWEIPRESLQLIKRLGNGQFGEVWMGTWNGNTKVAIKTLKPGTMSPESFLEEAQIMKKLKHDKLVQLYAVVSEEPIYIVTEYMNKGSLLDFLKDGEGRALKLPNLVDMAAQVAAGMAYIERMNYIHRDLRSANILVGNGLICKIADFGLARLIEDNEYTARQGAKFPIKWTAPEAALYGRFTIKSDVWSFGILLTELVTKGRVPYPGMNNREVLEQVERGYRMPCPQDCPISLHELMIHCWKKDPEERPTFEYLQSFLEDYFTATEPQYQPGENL

[5] = target: Vascular endothelial growth factor receptor 2 (Homo sapiens, UniProt P35968); test: Inhibition of VEGFR2
[6] = Clearance in mouse liver microsome at 5 uM after 60 mins by LC-MS/MS analysis; type: ADME; settings: liver microsomes, read-out: CLH
Method in brief: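 Test compound at 5 µM incubated with mouse liver microsomes, 1.0 mg protein/mL, in 50 mM potassium phosphate pH 7.4 at 37 °C. Started by adding NADPH generating system (glucose 6-phosphate 3.2 mM, β-NADP 2.6 mM, MgCl2 6.5 mM). Substrate depletion measured against internal standard. Intrinsic clearance is the first-order decay constant normalized to protein.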

C32 = test: Antiproliferative activity against human C32 cells assessed as cell growth inhibition; type: cell-based
DU-145 = test: Antiproliferative activity against human DU145 cells assessed as cell growth inhibition; type: cell-based
Ephrin type-A receptor 2 = Ephrin type-A receptor 2 (Homo sapiens, UniProt P29317); test: Inhibition of EPHA2
Ephrin type-A receptor 2, sequence (P29317 whole entry): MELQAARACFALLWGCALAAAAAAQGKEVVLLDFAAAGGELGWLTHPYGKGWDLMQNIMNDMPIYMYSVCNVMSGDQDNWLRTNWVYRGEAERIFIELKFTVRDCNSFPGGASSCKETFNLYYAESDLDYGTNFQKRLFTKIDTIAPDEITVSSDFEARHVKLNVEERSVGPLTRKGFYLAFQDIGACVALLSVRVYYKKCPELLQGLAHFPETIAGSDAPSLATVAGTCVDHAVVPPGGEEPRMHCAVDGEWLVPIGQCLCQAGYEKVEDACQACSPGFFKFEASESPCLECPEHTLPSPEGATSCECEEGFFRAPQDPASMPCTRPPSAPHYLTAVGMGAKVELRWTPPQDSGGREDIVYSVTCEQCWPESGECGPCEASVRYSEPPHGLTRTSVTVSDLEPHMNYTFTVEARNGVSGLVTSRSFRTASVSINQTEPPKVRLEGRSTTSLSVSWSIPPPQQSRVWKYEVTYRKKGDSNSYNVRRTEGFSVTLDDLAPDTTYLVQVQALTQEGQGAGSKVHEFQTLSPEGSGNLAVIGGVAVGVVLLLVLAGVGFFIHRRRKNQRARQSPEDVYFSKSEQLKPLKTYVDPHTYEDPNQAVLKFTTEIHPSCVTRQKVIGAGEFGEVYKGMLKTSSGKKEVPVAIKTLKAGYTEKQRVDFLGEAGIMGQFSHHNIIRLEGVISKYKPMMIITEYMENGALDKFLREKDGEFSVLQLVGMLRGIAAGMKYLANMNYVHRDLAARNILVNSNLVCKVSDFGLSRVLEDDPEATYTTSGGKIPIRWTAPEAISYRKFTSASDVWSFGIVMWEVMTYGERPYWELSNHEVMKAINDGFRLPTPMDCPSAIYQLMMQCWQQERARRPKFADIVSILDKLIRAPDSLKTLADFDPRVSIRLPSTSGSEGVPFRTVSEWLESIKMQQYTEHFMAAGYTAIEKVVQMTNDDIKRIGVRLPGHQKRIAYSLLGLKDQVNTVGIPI

CWR22R = test: Antiproliferative activity against human 22Rv1 cells assessed as cell growth inhibition; type: cell-based
[7] = Half life in nude mouse at 30 mg/kg, po by LC-MS/MS analysis; type: ADME, organism-based; design: dose 30 mg/kg, route oral; settings: in vivo
Method in brief: (§1)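 Female nude mice given single oral dose in DMSO/Cremophor EL/1% Tween 80 (1:1:8 v/v/v) by stomach sonde. Blood taken at 30 min, 1, 2, 4, 7 and 24 h (n = 2/time point). Plasma precipitated with CH3CN/MeOH plus internal standard, filtered, measured by LC-MS/MS (LLOQ 20 ng/mL). Parameters by non-compartmental analysis; CL given as CL/F.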

CEM/C2 = test: Antiproliferative activity against human CEM/C2 cells assessed as cell growth inhibition; type: cell-based
A549 = test: Antiproliferative activity against human A549 cells assessed as cell growth inhibition; type: cell-based
[8] = AUC (0 to 24 hrs) in nude mouse at 30 mg/kg, po by LC-MS/MS analysis; type: ADME, organism-based; design: time < 24 hr, dose 30 mg/kg, route oral; settings: plasma
Calu-6 [9] = test: Antitumor activity against human Calu6 cells xenografted in po dosed BALB/c mouse assessed as tumor growth inhibition administered qd for 11 days; type: functional; settings: for ED50: Calu-6, po, 264 h
Method in brief: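 Calu-6 cells in Hanks' balanced salt solution, 5.0 × 10⁶ per mouse, implanted s.c. in flank of female Balb/c nude mice. Once tumors reached 150 mm³, oral dosing once daily for 11 days. Tumor volume = 1/2 × long × short² diameter; growth inhibition from volume change in treated versus control group.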

PC-3 = test: Antiproliferative activity against human PC3 cells assessed as cell growth inhibition; type: cell-based
[10] = target: Receptor-type tyrosine-protein kinase FLT3 (Homo sapiens, UniProt P36888); test: Inhibition of FLT3
[11] = Inhibition of PDGFR
[12] = target: Cyclin-dependent kinase 2 (Homo sapiens, UniProt P24941); test: Inhibition of CDK2
MCF7 = test: Antiproliferative activity against human MCF7 cells assessed as cell growth inhibition; type: cell-based
WiDr = test: Antiproliferative activity against human WiDr cells assessed as cell growth inhibition; type: cell-based
[13] = target: Protein-tyrosine kinase 6 (Homo sapiens, UniProt Q13882); test: Inhibition of BRK
Protein-tyrosine kinase 6, sequence (Q13882 whole entry): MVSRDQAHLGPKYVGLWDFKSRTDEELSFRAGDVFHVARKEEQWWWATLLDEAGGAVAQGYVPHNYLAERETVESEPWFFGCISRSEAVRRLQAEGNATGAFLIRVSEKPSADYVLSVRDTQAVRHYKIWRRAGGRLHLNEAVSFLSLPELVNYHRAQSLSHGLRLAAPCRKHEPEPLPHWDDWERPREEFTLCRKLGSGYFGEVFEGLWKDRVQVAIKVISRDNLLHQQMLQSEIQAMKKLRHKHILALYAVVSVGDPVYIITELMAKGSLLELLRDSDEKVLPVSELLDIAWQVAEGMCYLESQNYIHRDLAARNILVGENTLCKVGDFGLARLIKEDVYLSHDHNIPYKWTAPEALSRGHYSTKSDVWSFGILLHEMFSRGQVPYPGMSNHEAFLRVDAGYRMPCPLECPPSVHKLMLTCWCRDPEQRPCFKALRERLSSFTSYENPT

Huh-7 = test: Antiproliferative activity against human HuH7 cells assessed as cell growth inhibition; type: cell-based
[14] = target: Tyrosine-protein kinase Lyn (Homo sapiens, UniProt P07948); test: Inhibition of Lyn
Tyrosine-protein kinase Lyn, sequence (P07948 whole entry): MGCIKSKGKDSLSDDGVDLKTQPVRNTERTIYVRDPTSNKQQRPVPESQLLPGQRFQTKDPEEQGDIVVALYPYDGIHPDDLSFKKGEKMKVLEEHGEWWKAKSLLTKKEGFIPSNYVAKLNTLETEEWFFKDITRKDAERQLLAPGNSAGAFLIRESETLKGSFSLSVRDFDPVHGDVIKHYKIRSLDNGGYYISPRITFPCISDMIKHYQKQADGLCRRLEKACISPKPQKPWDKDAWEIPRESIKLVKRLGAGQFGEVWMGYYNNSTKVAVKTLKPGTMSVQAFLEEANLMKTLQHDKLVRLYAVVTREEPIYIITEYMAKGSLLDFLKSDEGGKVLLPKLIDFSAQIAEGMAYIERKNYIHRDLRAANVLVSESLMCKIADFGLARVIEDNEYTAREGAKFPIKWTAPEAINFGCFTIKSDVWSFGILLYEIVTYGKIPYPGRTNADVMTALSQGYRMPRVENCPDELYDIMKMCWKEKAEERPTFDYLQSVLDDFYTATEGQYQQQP

[15] = Cmax in nude mouse at 30 mg/kg, po by LC-MS/MS analysis; type: ADME, organism-based; design: dose 30 mg/kg, route oral; settings: in vivo; method in brief: as §1
[16] = target: Proto-oncogene tyrosine-protein kinase Src (Homo sapiens, UniProt P12931); test: Inhibition of Src
Insulin receptor = Insulin receptor (Homo sapiens, UniProt P06213); test: Inhibition of INSR
Insulin receptor, sequence (P06213 28-758 limits assumed): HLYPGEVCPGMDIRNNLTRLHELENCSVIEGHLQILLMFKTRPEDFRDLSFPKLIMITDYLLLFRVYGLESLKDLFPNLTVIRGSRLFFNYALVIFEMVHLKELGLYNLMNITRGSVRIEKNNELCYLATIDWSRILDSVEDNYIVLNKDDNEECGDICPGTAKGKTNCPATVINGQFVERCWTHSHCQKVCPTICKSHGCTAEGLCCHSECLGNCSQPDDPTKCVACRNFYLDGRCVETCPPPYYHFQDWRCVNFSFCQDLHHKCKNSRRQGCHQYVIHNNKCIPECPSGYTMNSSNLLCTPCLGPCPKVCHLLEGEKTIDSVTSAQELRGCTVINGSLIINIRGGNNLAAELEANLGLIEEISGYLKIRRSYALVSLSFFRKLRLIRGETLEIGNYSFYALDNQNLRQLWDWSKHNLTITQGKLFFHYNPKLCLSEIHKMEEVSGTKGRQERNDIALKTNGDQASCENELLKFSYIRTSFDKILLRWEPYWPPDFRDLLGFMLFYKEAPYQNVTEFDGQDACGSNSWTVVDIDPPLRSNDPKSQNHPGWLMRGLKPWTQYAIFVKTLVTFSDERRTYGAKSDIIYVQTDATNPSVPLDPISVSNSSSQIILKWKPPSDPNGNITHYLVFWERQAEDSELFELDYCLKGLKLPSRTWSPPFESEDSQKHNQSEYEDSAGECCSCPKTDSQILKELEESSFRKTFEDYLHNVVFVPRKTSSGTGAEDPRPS
Insulin receptor, sequence (P06213 763-1382 limits assumed): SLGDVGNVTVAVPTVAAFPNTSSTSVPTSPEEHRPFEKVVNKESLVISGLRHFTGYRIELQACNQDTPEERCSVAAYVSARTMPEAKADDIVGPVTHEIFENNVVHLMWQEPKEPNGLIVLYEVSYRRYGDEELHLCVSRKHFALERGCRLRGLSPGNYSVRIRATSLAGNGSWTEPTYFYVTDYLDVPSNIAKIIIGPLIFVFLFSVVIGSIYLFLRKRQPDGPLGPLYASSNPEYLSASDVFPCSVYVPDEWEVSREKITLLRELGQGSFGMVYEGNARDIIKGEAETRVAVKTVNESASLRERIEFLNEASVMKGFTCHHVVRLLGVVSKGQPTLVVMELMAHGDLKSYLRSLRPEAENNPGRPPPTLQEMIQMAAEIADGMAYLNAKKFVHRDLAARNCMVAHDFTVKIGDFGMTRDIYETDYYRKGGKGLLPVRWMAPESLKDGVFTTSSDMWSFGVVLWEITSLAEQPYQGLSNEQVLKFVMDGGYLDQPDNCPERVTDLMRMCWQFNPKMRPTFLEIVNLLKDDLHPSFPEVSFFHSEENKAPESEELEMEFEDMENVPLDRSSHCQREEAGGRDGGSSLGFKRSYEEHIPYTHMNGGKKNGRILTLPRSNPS

[17] = Antiproliferative activity against human MDA-MB-435S cells assessed as cell growth inhibition; type: cell-based
[18] = target: Glycogen synthase kinase-3 beta (Homo sapiens, UniProt P49841); test: Inhibition of GSK3-beta
[19] = target: Macrophage-stimulating protein receptor (Homo sapiens, UniProt Q04912); test: Inhibition of RON
MKN-45 = test: Antiproliferative activity against human MKN45 cells assessed as cell growth inhibition; type: cell-based
HepG2 = test: Antiproliferative activity against human HepG2 cells assessed as cell growth inhibition; type: cell-based
[20] = Cytotoxicity in fibroblast cells assessed as morphological change at 4 to 20 uM; type: cell-based
Calu-6 [21] = test: Antiangiogenic activity in human Calu6 cells xenografted in BALB/c mouse assessed as microvessel density reduction at 1 to 10 mg/kg, po qd for 11 days measured 24 hrs after last postdose by immunohistochemical staining method; type: functional, organism-based
Method in brief: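 Female Balb/c nude mice given Calu-6 cells s.c. in the flank, 5.0×10⁶ cells per mouse. Dosing was oral, once daily for 11 days, starting once tumors reached 150 mm³. Tumors taken 24 h after the last dose and frozen-sectioned from the mid-portion. Vessels stained with anti-mouse CD31 and counted by image analysis. Density decrease expressed against control.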

[22] = target: Tyrosine-protein kinase ABL1 (Homo sapiens, UniProt P00519); test: Inhibition of ABL
Tyrosine-protein kinase ABL1, sequence (P00519 whole entry): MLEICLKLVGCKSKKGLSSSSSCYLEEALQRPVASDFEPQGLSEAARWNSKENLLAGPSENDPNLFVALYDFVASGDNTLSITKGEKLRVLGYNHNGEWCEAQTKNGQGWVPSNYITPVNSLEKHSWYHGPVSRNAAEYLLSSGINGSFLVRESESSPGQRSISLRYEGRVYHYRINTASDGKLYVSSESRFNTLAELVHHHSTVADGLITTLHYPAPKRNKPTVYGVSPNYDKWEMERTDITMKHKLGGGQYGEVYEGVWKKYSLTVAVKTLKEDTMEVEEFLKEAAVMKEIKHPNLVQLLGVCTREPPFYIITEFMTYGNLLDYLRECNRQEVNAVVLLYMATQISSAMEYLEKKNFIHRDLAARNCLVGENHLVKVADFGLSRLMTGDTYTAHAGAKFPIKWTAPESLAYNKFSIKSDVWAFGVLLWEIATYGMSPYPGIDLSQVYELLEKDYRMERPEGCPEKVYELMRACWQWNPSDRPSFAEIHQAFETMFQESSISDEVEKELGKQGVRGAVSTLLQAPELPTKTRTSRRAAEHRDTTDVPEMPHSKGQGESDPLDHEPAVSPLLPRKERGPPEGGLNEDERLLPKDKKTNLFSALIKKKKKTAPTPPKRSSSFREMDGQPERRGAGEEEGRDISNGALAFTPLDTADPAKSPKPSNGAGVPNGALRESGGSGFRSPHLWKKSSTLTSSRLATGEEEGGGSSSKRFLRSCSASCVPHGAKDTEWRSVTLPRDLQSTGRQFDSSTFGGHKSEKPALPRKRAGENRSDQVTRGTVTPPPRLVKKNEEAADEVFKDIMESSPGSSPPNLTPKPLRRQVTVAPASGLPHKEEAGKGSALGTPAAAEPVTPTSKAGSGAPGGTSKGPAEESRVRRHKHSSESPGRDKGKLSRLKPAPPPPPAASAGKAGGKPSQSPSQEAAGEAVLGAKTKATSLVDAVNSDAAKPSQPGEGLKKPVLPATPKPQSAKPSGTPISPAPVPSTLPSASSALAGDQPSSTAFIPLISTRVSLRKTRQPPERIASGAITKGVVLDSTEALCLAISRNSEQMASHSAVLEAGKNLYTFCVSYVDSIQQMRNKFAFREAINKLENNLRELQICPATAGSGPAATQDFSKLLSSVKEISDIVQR

COLO 205 = test: Antiproliferative activity against human COLO205 cells assessed as cell growth inhibition; type: cell-based
[23] = Inhibition of PKA
NCI-N87 = test: Antiproliferative activity against human NCI-N87 cells assessed as cell growth inhibition; type: cell-based

IC50 (NCI-H460): 19 µM
IC50 [1]: > 50 µM
IC50 (HCT-15): 20 µM
IC50 (Calu-6 [2]): 40 µM
IC50 (K562): 29 µM
IC50 (ASPC1): 55 µM
IC50 (CCRF-CEM): 20 µM
IC50 (PANC-1): 39 µM
IC50 (MDA-MB-231): 39 µM
IC50 [4]: > 50 µM
IC50 [5]: > 50 µM
microsomal CLint at 5 µM [6]: 7 µL/min/mg
IC50 (DU-145): 5.3 µM
IC50 (Ephrin type-A receptor 2): > 50 µM
half-life [7]: 7.8 h
IC50 (A549): 13 µM
AUC(0-t) at 24 h [8]: 86400 ng·h/mL
IC50 (PC-3): 24 µM
IC50 [10]: > 50 µM
IC50 [11]: > 50 µM
IC50 [12]: > 50 µM
IC50 (MCF7): 65 µM
IC50 [13]: > 50 µM
IC50 (Huh-7): 29 µM
IC50 [14]: > 50 µM
Cmax [15]: 8270 ng/mL
IC50 [16]: > 50 µM
IC50 (Insulin receptor): > 50 µM
IC50 [18]: > 50 µM
IC50 [19]: > 50 µM
IC50 (MKN-45): 5.7 µM
IC50 (HepG2): 16 µM
IC50 [22]: > 50 µM
IC50 (COLO 205): 18 µM
IC50 [23]: > 50 µM
Compound: COc1ccc(C(=O)NC[C@@H](O)CO)cc1/C=C/c1ccc(Cl)cc1
Activity (Mus musculus): Non-toxic
IC50 [3]: 4.9 µM
IC50 (IGROV-1): 0.92 µM
IC50 (C32): 38 µM
IC50 (CWR22R): 8.6 µM
IC50 (CEM/C2): 30 µM
TGI (Calu-6 [9]): Dose-dependent effect
ED50 (Calu-6 [9]): 3.2 mg/kg
IC50 (WiDr): 7 µM
IC50 [17]: 74 µM
Activity [20]: Non-toxic
Activity (Calu-6 [21]): Active
IC50 (NCI-N87): 52 µM

IC50 (NCI-H460): 30 µM
IC50 [1]: > 50 µM
IC50 (HCT-15): 29 µM
IC50 (Calu-6 [2]): 54 µM
IC50 (K562): 36 µM
IC50 (ASPC1): 63 µM
IC50 (CCRF-CEM): 30 µM
IC50 (PANC-1): 49 µM
IC50 (MDA-MB-231): 38 µM
IC50 [4]: > 50 µM
IC50 [5]: > 50 µM
microsomal CLint at 5 µM [6]: 12 µL/min/mg
IC50 (DU-145): 23 µM
IC50 (Ephrin type-A receptor 2): > 50 µM
half-life [7]: 8.5 h
IC50 (A549): 18 µM
AUC(0-t) at 24 h [8]: 90200 ng·h/mL
IC50 (PC-3): 17 µM
IC50 [10]: > 50 µM
IC50 [11]: > 50 µM
IC50 [12]: > 50 µM
IC50 (MCF7): 63 µM
IC50 [13]: > 50 µM
IC50 (Huh-7): 27 µM
IC50 [14]: > 50 µM
Cmax [15]: 9370 ng/mL
IC50 [16]: > 50 µM
IC50 (Insulin receptor): > 50 µM
IC50 [18]: > 50 µM
IC50 [19]: > 50 µM
IC50 (MKN-45): 26 µM
IC50 (HepG2): 28 µM
IC50 [22]: > 50 µM
IC50 (COLO 205): 18 µM
IC50 [23]: > 50 µM
Compound: COc1ccc(C(=O)NC[C@H](O)CO)cc1/C=C/c1ccc(Cl)cc1
Activity (Mus musculus): Non-toxic
IC50 [3]: 15 µM
IC50 (IGROV-1): 1.4 µM
IC50 (C32): 46 µM
IC50 (CWR22R): 21 µM
IC50 (CEM/C2): 30 µM
TGI (Calu-6 [9]): Dose-dependent effect
ED50 (Calu-6 [9]): 2.3 mg/kg
IC50 (WiDr): 15 µM
IC50 [17]: 69 µM
Activity [20]: Non-toxic
Activity (Calu-6 [21]): Active
IC50 (NCI-N87): 52 µM
